According to ChEMBL document CHEMBL5653631, “A Potent and Selective ULK1 Inhibitor Suppresses Autophagy and Sensitizes Cancer Cells to Nutrient Stress” (iScience, 2018):
Each block holds one compound with its values, some of them ahead of it.

How the values were obtained:
[1] = biological target: NT-3 growth factor receptor (Homo sapiens) (UniProt Q16288); test: Inhibition of human recombinant TRKC at 500 nM related to control ULK1
[2] = biological target: Glycogen synthase kinase-3 beta (Homo sapiens) (UniProt P49841); test: Inhibition of human recombinant GSK3B at 500 nM related to control ULK1
[3] = biological target: Cyclin-dependent kinase 1 (Homo sapiens) (UniProt P06493); test: Inhibition of human recombinant CDC2 at 500 nM related to control ULK1
[4] = biological target: Bone morphogenetic protein receptor type-1B (Homo sapiens) (UniProt O00238); test: Inhibition of human recombinant BMPR1B at 15 nM in presence of ATP by radiometric assay relative to control
In short: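 Part of a radiometric in vitro activity panel of 327 recombinant human kinases. Each kinase was tested in duplicate at one inhibitor concentration. Activity remaining was expressed as a percentage of the vehicle control, and percent inhibition was taken as 100 minus that value.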

[5] = biological target: Serine/threonine-protein kinase N1 (Homo sapiens) (UniProt Q16512); test: Inhibition of human recombinant PKN1 at 15 nM related to control ULK1
[6] = biological target: T1, Ephrin type-A receptor 1 (Homo sapiens) (UniProt P21709); test: Inhibition of human recombinant EphA1 at 15 nM related to control ULK1
T1 sequence (whole entry): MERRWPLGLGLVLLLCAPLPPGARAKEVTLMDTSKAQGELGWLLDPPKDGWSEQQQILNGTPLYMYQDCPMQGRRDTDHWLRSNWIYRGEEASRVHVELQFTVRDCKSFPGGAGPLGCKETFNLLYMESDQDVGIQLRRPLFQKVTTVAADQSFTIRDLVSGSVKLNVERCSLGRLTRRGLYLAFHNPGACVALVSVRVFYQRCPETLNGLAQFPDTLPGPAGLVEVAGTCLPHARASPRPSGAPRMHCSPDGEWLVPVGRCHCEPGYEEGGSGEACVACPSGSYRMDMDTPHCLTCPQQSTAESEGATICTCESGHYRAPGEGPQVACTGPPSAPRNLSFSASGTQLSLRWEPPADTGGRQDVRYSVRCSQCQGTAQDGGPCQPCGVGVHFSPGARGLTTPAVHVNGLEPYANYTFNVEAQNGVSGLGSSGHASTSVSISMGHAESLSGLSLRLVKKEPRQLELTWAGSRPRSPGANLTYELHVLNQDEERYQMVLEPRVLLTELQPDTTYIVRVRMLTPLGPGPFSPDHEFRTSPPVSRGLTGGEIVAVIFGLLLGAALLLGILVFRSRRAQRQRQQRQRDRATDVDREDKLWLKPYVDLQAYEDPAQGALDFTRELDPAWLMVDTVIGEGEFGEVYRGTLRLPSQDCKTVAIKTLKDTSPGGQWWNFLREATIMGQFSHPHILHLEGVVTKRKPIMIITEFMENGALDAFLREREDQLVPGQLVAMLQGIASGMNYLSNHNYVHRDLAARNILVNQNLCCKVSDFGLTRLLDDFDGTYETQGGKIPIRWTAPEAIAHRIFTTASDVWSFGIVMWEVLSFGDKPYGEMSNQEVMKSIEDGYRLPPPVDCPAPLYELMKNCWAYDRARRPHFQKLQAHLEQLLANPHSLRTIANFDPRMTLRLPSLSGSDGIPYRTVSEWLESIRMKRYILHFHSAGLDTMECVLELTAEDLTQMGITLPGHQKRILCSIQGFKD

[7] = biological target: SRSF protein kinase 3 (Homo sapiens) (UniProt Q9UPE1); test: Inhibition of human recombinant MSSK1 at 40 nM related to control ULK1
[8] = biological target: T2, Serine/threonine-protein kinase STK11 (Homo sapiens) (UniProt Q15831); test: Inhibition of human recombinant LKB1 at 40 nM related to control ULK1
T2 sequence (whole entry): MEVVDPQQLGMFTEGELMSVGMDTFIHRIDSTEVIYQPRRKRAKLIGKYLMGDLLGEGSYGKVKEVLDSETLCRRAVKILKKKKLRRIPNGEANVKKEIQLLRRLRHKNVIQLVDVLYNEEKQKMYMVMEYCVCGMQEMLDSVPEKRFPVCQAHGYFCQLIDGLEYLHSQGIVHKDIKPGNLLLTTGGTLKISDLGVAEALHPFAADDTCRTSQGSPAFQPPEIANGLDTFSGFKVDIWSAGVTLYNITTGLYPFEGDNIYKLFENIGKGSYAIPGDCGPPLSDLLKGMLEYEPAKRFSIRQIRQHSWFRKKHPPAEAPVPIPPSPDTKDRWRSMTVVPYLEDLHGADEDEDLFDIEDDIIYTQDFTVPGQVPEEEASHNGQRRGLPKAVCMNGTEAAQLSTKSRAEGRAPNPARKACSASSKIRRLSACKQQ

[9] = biological target: T3, Tyrosine-protein kinase Mer (Homo sapiens) (UniProt Q12866); test: Inhibition of human recombinant MER at 40 nM related to control ULK1
T3 sequence (whole entry): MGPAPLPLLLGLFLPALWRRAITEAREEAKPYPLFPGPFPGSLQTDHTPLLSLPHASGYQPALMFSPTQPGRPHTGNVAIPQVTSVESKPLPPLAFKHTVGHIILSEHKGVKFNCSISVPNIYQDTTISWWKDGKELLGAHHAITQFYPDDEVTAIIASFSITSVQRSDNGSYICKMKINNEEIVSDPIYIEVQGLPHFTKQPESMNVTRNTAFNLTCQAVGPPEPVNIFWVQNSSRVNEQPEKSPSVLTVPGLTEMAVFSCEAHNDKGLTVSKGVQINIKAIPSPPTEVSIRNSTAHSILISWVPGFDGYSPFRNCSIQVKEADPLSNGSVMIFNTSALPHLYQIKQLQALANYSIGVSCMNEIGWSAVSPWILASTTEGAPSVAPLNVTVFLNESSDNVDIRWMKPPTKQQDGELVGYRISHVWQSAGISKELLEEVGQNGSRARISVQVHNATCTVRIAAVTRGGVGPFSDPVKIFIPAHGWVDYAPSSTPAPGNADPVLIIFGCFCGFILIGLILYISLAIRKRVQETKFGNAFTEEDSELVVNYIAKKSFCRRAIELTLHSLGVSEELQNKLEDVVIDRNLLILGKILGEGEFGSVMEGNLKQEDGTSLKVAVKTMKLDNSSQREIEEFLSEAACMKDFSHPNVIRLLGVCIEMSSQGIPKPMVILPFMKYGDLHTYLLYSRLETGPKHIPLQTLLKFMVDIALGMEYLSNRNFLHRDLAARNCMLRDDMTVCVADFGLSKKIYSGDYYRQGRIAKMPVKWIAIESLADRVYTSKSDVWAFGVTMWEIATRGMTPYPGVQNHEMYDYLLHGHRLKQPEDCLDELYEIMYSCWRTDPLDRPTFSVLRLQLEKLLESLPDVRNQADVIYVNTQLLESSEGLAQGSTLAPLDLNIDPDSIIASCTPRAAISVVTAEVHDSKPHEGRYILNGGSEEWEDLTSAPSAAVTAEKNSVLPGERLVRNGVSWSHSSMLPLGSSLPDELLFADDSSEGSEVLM

Sequence of Bone morphogenetic protein receptor type-1B (Homo sapiens) (O00238 whole entry): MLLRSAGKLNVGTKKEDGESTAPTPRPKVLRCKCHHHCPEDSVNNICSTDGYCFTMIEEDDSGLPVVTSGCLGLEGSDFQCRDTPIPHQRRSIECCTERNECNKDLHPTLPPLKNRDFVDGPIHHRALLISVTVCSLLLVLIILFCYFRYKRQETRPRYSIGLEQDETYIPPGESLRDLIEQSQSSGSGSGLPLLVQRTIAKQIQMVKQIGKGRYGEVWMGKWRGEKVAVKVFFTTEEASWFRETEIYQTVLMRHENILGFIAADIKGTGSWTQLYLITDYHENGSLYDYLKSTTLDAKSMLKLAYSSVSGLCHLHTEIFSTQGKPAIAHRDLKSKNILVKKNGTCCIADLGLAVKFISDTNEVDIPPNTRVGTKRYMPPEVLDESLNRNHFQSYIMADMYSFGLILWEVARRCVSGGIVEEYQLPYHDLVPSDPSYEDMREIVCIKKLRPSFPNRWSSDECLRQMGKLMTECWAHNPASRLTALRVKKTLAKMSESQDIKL
Sequence of Cyclin-dependent kinase 1 (Homo sapiens) (P06493 whole entry, looked up): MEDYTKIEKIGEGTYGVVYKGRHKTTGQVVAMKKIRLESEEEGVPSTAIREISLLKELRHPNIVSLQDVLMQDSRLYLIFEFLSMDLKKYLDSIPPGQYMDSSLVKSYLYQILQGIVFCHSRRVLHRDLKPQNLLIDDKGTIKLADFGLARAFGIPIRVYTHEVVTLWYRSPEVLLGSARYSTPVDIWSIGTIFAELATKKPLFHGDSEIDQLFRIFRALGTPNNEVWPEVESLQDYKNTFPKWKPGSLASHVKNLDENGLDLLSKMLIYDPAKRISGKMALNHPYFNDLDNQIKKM
Sequence of NT-3 growth factor receptor (Homo sapiens) (Q16288 32-839 limits assumed): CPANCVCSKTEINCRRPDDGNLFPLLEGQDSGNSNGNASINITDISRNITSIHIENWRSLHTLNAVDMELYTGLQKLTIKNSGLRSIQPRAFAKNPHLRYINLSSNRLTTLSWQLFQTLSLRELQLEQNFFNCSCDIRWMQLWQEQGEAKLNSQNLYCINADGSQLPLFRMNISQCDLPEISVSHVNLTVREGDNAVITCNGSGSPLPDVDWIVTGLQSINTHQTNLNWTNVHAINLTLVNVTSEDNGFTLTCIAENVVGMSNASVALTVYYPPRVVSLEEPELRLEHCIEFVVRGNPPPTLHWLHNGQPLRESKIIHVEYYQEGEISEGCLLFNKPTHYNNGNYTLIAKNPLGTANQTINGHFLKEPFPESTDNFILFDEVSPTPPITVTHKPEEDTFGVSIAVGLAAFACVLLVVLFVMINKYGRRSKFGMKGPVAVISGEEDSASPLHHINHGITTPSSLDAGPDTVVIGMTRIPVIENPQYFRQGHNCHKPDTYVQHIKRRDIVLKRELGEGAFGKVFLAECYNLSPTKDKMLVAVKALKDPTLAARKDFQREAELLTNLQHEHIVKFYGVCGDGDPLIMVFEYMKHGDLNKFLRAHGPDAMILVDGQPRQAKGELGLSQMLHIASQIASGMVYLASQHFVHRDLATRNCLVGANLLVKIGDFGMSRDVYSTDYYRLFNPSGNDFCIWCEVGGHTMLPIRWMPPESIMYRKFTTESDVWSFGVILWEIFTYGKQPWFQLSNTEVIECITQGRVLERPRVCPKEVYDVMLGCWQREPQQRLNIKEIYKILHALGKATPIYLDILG
Sequence of Glycogen synthase kinase-3 beta (Homo sapiens) (P49841 whole entry, looked up): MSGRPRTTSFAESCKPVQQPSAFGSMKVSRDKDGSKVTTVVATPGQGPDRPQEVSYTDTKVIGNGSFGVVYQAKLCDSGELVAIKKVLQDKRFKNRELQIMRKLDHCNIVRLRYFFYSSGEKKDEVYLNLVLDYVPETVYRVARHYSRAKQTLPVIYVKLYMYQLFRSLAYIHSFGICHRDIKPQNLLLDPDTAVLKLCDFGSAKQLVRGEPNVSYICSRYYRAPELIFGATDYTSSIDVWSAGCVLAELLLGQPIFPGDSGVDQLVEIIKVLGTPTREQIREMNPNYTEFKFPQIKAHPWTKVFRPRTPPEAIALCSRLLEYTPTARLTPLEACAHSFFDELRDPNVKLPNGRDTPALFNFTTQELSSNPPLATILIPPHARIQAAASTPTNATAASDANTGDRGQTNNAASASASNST
Sequence of Serine/threonine-protein kinase N1 (Homo sapiens) (Q16512 2-942 limits assumed): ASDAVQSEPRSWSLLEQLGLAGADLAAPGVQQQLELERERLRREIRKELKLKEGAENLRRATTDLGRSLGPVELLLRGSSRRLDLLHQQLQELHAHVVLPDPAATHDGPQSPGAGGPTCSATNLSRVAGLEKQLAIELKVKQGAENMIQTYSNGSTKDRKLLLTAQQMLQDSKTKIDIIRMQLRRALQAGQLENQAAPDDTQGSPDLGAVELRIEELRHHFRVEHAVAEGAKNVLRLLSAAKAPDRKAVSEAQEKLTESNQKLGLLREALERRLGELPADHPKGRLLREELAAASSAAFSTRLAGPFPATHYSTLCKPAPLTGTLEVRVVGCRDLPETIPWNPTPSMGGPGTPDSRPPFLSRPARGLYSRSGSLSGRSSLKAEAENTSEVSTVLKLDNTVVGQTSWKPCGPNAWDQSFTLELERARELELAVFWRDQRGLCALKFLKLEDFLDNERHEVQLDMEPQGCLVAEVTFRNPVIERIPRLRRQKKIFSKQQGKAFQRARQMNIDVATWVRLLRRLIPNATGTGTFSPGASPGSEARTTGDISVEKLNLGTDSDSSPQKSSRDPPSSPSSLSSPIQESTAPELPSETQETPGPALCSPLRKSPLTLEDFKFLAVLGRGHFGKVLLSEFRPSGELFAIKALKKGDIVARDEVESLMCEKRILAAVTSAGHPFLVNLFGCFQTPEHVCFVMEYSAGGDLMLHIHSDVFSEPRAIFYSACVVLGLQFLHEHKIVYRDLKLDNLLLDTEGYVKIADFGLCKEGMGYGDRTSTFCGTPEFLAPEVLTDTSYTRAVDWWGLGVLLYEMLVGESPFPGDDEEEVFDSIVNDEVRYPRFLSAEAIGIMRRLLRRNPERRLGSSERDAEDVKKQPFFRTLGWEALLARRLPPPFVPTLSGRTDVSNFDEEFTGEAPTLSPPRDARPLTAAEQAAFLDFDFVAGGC
Sequence of SRSF protein kinase 3 (Homo sapiens) (Q9UPE1 whole entry): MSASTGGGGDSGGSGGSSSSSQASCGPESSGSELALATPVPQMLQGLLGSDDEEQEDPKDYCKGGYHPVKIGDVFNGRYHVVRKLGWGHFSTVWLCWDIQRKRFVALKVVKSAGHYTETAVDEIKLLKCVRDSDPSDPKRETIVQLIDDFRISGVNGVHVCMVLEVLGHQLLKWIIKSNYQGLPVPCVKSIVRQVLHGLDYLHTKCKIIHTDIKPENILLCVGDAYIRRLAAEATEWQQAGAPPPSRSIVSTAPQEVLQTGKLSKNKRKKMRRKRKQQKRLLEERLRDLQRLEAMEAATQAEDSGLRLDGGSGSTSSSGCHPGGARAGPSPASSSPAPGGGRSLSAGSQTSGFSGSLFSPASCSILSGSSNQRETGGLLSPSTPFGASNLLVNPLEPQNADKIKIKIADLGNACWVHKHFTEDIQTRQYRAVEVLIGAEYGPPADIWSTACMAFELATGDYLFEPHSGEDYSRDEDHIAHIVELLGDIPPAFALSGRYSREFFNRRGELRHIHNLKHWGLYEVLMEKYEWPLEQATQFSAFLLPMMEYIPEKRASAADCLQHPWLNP

fold change (FC) [1]: 0
fold change (FC) [2]: 0
fold change (FC) [3]: 0.41
Structure (SMILES): CNC(=O)c1ccccc1Oc1nc(Nc2cc(OC)c(OC)c(OC)c2)ncc1Br

inhibition [4]: 24%
fold change (FC) [5]: 0
fold change (FC) [6]: 0
Structure (SMILES): CC(C)[C@H](NC(=O)c1cc(-c2cnn3cc(-c4ccc(OCCN5CCCCC5)cc4)cnc23)cs1)C(F)(F)F

fold change (FC) [7]: 0.18
fold change (FC) [8]: 0.18
fold change (FC) [9]: 0.01
Structure (SMILES): O=C(N[C@@H](C1CC1)C(F)(F)F)c1cc(-c2cnn3cc(-c4ccc(F)cc4)cnc23)cs1
